Reference: PMC7240809 (ACS Omega, 2020)
Blank lines part the entries; values can stand above or below the molecule they belong to.

Legend:
MC4R = conditions: read-out: binding affinity to MC4R; cited from earlier work
MC5R = conditions: read-out: binding affinity to MC5R; cited from earlier work
MC3R = conditions: read-out: binding affinity to MC3R; cited from earlier work
[1] = target: melanocortin 1 receptor (MC1R); conditions: read-out: binding affinity (Ki) to MC1R; cited from earlier work
B16–F10 cells = assay: Internalization assay; type: cell-based, Mus musculus; conditions: 2 h, 37 °C
Method in brief: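 B16–F10 mouse melanoma cells were grown in DMEM with 10% FBS and penicillin/streptomycin, then seeded overnight on poly-D-lysine plates. They were incubated with 68Ga-labeled test peptide at 37 °C with mild agitation for 30, 60, 90 or 120 min, then washed with PBS. Cells were trypsinized for the internalized fraction, and both fractions were gamma-counted in triplicate or quadruplicate.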

B16–F10 melanoma = assay: Biodistribution in C57BL/6J mice bearing B16–F10 melanoma; type: in vivo
Method in brief: (§1)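 Male C57BL/6J mice (8–12 weeks) were inoculated subcutaneously on the right dorsal flank with 1 × 10^6 B16–F10 cells and used at 6–8 mm tumor diameter. They received 1–2 MBq 68Ga-labeled test peptide by tail vein under anesthesia, with or without co-injected 0.5 mg BMS 470539. At 1 or 2 h p.i., blood and organs were weighed and gamma-counted. Uptake is %ID/g (mean ± SD); blocked vs unblocked compared by two-way ANOVA with Holm–Sidak.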

[2] = as above; type: in vivo; conditions: C57BL/6J, mouse, total radioactivity; for tissue uptake at 1 h / tissue uptake at 2 h: intravenous; for tissue to tissue ratio at 1 h / tissue to tissue ratio at 2 h: iv
Method in brief: as §1

[3] = In vivo stability, radio-HPLC of mouse urine; design: species or system mice; conditions: 1 h p.i., intravenous
Method in brief: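 Mice under 2% isoflurane received approximately 4–6 MBq 68Ga-labeled test peptide intravenously and recovered freely. At 1 h p.i. they were euthanized by CO2, and urine was collected. Urine was analyzed for metabolites by reversed-phase C18 HPLC in 21% acetonitrile with 0.1% TFA to give percent intact peptide. Three or four independent experiments were run.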

MC4R (Homo sapiens) = MC4R (Homo sapiens) (UniProt P32245); conditions: cited from earlier work
Chain of UniProt P32245 (P32245 whole entry): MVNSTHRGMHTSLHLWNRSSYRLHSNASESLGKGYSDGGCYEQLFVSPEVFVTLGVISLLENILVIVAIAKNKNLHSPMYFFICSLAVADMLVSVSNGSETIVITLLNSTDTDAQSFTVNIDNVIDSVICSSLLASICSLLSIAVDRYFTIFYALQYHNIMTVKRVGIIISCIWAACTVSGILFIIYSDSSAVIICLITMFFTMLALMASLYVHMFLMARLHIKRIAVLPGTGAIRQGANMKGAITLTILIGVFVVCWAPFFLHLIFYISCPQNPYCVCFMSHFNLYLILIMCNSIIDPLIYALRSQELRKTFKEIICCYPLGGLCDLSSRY

MC5R (Homo sapiens) = MC5R (Homo sapiens) (UniProt P33032); conditions: cited from earlier work
Chain of UniProt P33032 (P33032 whole entry): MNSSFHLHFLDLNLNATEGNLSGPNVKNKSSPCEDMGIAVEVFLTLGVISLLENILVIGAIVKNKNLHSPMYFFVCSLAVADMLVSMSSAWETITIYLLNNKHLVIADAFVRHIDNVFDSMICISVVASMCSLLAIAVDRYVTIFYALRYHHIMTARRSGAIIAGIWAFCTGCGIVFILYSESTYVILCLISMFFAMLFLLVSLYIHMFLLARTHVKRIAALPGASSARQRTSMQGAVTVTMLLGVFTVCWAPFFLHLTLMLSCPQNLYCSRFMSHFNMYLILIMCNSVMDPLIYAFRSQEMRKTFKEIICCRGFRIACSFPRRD

MC3R (Homo sapiens) = MC3R (Homo sapiens) (UniProt P41968); conditions: cited from earlier work
Chain of UniProt P41968 (P41968 whole entry): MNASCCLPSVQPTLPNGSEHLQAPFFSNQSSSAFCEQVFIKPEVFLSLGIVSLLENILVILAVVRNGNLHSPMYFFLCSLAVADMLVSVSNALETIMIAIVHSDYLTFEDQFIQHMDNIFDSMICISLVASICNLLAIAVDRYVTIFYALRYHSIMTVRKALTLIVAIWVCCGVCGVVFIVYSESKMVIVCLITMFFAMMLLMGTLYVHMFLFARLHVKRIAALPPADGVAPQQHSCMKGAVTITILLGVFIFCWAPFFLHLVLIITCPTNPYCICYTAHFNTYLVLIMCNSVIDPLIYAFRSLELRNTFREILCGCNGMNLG

MC1R (Homo sapiens) = MC1R (Homo sapiens) (UniProt Q01726); conditions: cited from earlier work
Chain of UniProt Q01726 (Q01726 whole entry): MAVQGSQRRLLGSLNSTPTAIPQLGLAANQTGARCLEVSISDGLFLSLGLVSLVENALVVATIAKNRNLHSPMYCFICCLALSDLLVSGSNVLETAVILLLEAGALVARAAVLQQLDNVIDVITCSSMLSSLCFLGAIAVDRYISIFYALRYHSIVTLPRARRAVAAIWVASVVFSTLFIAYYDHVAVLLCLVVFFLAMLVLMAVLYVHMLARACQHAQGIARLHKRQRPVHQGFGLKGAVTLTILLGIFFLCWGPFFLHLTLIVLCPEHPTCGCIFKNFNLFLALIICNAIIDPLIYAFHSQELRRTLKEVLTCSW

Molecule: Alpha-melanocyte-stimulating hormone [αMSH]
- Ki (MC4R): 0.9 µM

Molecule: Ac-Nle^4-Cyclo[Asp^5-His^6-D-Phe^7-Arg^8-Trp^9-Lys^10]αMSH4-10-NH2 [MTII]
- Ki (MC5R): 0.0461 µM
- Ki (MC3R): 0.0341 µM
- Ki [1]: 0.00069 µM

- tumor/blood uptake ratio (B16–F10 melanoma; 1 h p.i. blocked (n = 5), co-injection of 0.5 mg BMS 470539): 2.24 ± 0.40
- tumor/blood uptake ratio (B16–F10 melanoma; 1 h p.i. unblocked (n = 5)): 9.94
- tumor/bone uptake ratio (B16–F10 melanoma; 1 h p.i. unblocked (n = 5)): 23.3
- tumor/muscle uptake ratio (B16–F10 melanoma; 1 h p.i. unblocked (n = 5)): 40.6
- tumor/blood uptake ratio (B16–F10 melanoma; 2 h p.i. unblocked (n = 4)): 27.7
- tumor/bone uptake ratio (B16–F10 melanoma; 2 h p.i. unblocked (n = 4)): 52.7
- tumor/muscle uptake ratio (B16–F10 melanoma; 2 h p.i. unblocked (n = 4)): 125
- tissue uptake at 1 h ([2]; B16F10 tumor): 6.33 ± 1.48 %ID/g
- tissue uptake at 1 h ([2]; adrenal glands): 0.79 ± 0.72 %ID/g
- tissue uptake at 1 h ([2]; blood): 0.65 ± 0.12 %ID/g
- tissue uptake at 1 h ([2]; bone): 0.33 ± 0.18 %ID/g
- tissue uptake at 1 h ([2]; heart): 0.24 ± 0.06 %ID/g
- tissue uptake at 1 h ([2]; intestine, 0.5 mg): 0.17 ± 0.05 %ID/g
- tissue uptake at 1 h ([2]; intestine): 0.34 ± 0.07 %ID/g
- tissue uptake at 1 h ([2]; kidneys): 5.59 ± 0.88 %ID/g
- tissue uptake at 1 h ([2]; liver): 0.53 ± 0.07 %ID/g
- tissue uptake at 1 h ([2]; lungs): 0.69 ± 0.11 %ID/g
- tissue uptake at 1 h ([2]; muscle): 0.16 ± 0.05 %ID/g
- tissue uptake at 1 h ([2]; stomach): 0.22 ± 0.11 %ID/g
- tissue uptake at 1 h ([2]; thyroid): 0.3 ± 0.08 %ID/g
- tissue to tissue ratio at 1 h ([2]; tumor and blood): 9.94 ± 2.93
- tissue to tissue ratio at 1 h ([2]; tumor and bone): 23.3 ± 12.1
- tissue to tissue ratio at 2 h ([2]; tumor and bone): 52.7 ± 13.4
- tissue to tissue ratio at 1 h ([2]; tumor and kidneys): 1.13 ± 0.22
- tissue to tissue ratio at 1 h ([2]; tumor and liver): 11.9 ± 2.26
- tissue to tissue ratio at 2 h ([2]; tumor and liver): 11.8 ± 2.72
- tissue to tissue ratio at 1 h ([2]; tumor and muscle): 40.6 ± 11.9
- tissue uptake at 2 h ([2]; male, seminal glands): 0.04 ± 0.01 %ID/g
- tissue uptake at 1 h ([2]; male, testes): 0.2 ± 0.06 %ID/g
- tissue uptake at 2 h ([2]; male, testes): 0.07 ± 0.01 %ID/g
- percentage of intact peptide [3]: ≥ 98%
Molecule: CCCC[C@H](NC(=O)CN1CCC(NC(=O)CN2CCN(CC(=O)O)CCN(CC(=O)O)CCN(CC(=O)O)CC2)CC1)C(=O)N[C@H]1CC(=O)NCCCC[C@@H](C(N)=O)N(C)C(=O)[C@H](Cc2c[nH]c3ccccc23)N(C)C(=O)[C@H](CCCNC(=N)N)N(C)C(=O)[C@@H](Cc2ccccc2)NC(=O)[C@H](Cc2cnc[nH]2)N(C)C1=O [[^68Ga]Ga-CCZ01099, metal not drawn]
- radioactivity internalized (B16–F10 cells): 48%
- reduction of tumor uptake by blocking (B16–F10 melanoma; 1 h p.i., blocking with BMS 470539, p < 0.001): 91%

Molecule: αMSH (from UniProt P01189)
- Ki (MC4R (Homo sapiens)): 0.9 µM
- Ki (MC5R (Homo sapiens)): 7.16 µM
- Ki (MC3R (Homo sapiens)): 0.0315 µM
- Ki (MC1R (Homo sapiens)): 0.00023 µM
